Source: ChEMBL document CHEMBL3822410, “Novel substituted isoxazole FXR agonists with cyclopropyl, hydroxycyclobutyl and hydroxyazetidinyl linkers: Understanding and improving key determinants of pharmacological properties” (Bioorg Med Chem Lett, 2016)
Values after ≈ are worked out from the molar mass of the structure shown. Active and inactive are the calls of the source. The rule behind the calls is not given here.

Legend:
[1] = system: Mus musculus; experiment: Reduction in total cholesterol level in high fat diet enriched with cholesterol fed C57BL/6J mouse plasma at 10 mg/kg, po through gavage for 10 days measured after 4 hrs of final dosage relative to vehicle treated-control; format: functional, organism-based
Outline: (§1)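 C57BL/6J mice pre-fed and kept on high fat diet (60% kcal fat) with 1% (w/w) cholesterol; 10 mg/kg by oral gavage for 10 days. Plasma total cholesterol and triglycerides taken at sacrifice 4 h after final dose, expressed as % change versus vehicle group.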

[2] = Apparent oral clearance in C57BL/6J mouse at 5 mg/kg; format: ADME, organism-based; conditions: in vivo
Outline: (§2)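 Mice dosed 5 mg/kg orally and 1 mg/kg intravenously; bioavailability from both arms, all other parameters (AUC, Cmax, T1/2, Cl/F, Vd/F) calculated from the oral arm.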

[3] = Apparent oral volume of distribution in C57BL/6J mouse at 5 mg/kg; format: ADME, organism-based; conditions: in vivo; outline: as §2
[4] = Oral bioavailability in C57BL/6J mouse at 5 mg/kg; format: ADME, organism-based; conditions: in vivo; outline: as §2
[5] = Permeability of the compound assessed as compound enrichment in membrane compartment measured after 16 hrs by PAMPA assay relative to control; format: ADME
Outline: (§3)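 PAMPA, 16 h at rt. Flux = [C_acceptor/(C_donor + C_acceptor)] × 100 × 2. Membrane enrichment = C_membrane × 2/(C_acceptor + C_donor), membrane phase extracted into a volume equal to the acceptor or donor compartment.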

[6] = Aqueous solubility of the compound; format: physicochemical; conditions: buffer
[7] = biological target: T1, Bile acid receptor (Homo sapiens) (UniProt Q96RI1); experiment: Agonist activity at C-terminal Gal4-tagged human FXR (187 to 472 residues) expressed in HEK-293 cells co-expressing pFRluc by mammalian one hybrid assay relative to GW4064; format: cell-based; conditions: HEK293
T1 sequence (whole entry): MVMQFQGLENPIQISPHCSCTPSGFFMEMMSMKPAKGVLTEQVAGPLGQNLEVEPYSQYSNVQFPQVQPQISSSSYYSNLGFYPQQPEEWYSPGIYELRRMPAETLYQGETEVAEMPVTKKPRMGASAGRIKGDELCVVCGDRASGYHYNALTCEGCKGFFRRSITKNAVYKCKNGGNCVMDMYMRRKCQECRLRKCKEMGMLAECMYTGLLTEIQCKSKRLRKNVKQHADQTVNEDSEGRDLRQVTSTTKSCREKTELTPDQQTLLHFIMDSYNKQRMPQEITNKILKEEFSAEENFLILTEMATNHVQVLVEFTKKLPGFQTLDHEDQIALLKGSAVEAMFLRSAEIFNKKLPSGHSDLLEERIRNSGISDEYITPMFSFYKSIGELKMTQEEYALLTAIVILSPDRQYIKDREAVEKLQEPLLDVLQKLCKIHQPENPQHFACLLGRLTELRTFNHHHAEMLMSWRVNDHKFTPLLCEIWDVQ
Outline: (§4)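 Transient transfection of HEK293 cells with Gal4 DBD–human FXR LBD (187–472) chimera under CMV promoter plus pFRluc Gal4-driven firefly luciferase reporter. Cells treated with serial compound dilutions. EC50 from at least three experiments; efficacy is extrapolated maximum signal of the dose-response, GW4064 set to 100%.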

[8] = Half life in C57BL/6J mouse at 5 mg/kg, po and 1 mg/kg, iv; format: ADME, organism-based; conditions: in vivo; outline: as §2
[9] = biological target: T2, Bile acid receptor (Homo sapiens, UniProt Q96RI1); experiment: Agonist activity at GST-tagged FXR LBD (187 to 472 residues) (unknown origin) assessed as FXR interaction with b-CPSSHSSLTERHKILHRLLQEGSPS-COOH by FRET assay
T2 sequence (Q96RI1 whole entry): T1 sequence (whole entry)

[10] = Permeability of the compound assessed as compound influx measured after 16 hrs by PAMPA assay; format: ADME; outline: as §3
[11] = AUC in C57BL/6J mouse at 5 mg/kg, po and 1 mg/kg, iv; format: ADME, organism-based; conditions: in vivo; outline: as §2
[12] = Cmax in C57BL/6J mouse at 5 mg/kg, po and 1 mg/kg, iv; format: ADME, organism-based; conditions: in vivo; outline: as §2
[13] = biological target: T2, Bile acid receptor; experiment: Agonist activity at C-terminal Gal4-tagged human FXR (187 to 472 residues) expressed in HEK-293 cells co-expressing pFRluc by mammalian one hybrid assay; format: cell-based, HEK293; outline: as §4
[14] = system: Mus musculus; experiment: Reduction in total triglyceride level in high fat diet enriched with cholesterol fed C57BL/6J mouse plasma at 10 mg/kg, po through gavage for 10 days measured after 4 hrs of final dosage relative to vehicle treated-control; format: functional, organism-based; outline: as §1
[15] = biological target: T3, Nuclear receptor subfamily 1 group I member 2 (Homo sapiens, UniProt O75469); experiment: Agonist activity at PXR (unknown origin) up to 5 uM
T3 sequence (O75469 whole entry): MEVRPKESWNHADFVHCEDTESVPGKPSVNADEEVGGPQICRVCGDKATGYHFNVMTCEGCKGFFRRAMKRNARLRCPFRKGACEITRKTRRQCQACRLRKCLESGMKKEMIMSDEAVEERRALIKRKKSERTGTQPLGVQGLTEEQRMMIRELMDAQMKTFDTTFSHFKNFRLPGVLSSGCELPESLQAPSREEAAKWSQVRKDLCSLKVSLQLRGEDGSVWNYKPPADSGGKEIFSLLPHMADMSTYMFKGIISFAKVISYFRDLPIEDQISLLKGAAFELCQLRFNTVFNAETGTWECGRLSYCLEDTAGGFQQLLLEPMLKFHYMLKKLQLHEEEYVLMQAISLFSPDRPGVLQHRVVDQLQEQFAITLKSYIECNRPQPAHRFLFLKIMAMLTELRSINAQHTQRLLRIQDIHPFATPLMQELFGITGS

[16] = biological target: T1, Bile acid receptor (Homo sapiens); experiment: Agonist activity at GST-tagged FXR LBD (187 to 472 residues) (unknown origin) assessed as FXR interaction with b-CPSSHSSLTERHKILHRLLQEGSPS-COOH by FRET assay relative to GW4064

CL/F [2] [mL/min/kg] | Vd/F [3] [L/kg] | bioavailability [4] [%] | fold change (FC) [5] | solubility [6] [µM] | Efficacy [7] [%] | half-life [8] [min] | EC50 [9] [nM] | permeability [10] [%] | AUC [11] [ng·h/mL] | Cmax [12] [ng/mL] | EC50 [13] [nM] | Activity [15] | Efficacy [16] [%] | SMILES | Activity [1] | Activity [14]
16 | 0.8 | 18 | 11 | 171 (≈ 105 µg/mL) | 78 | 36 | 9 | 46 | 960 | 1470 | 110 | Not Active | 100 | CC(C)n1nc(C(=O)O)cc1[C@H]1C[C@](O)(c2ccc(OCc3c(-c4c(Cl)cccc4Cl)noc3C3CC3)cc2Cl)C1 | Active | Active
– | – | – | 3 | 197 (≈ 116 µg/mL) | 71 | – | 7 | 35 | – | – | 552 | Not Active | 102 | O=C(O)c1cncc(N2CC(O)(c3ccc(OCc4c(-c5c(Cl)cccc5Cl)noc4C4CC4)cc3Cl)C2)c1 | – | –
